How the values were obtained:
[1] = tested on: A549; experiment: Growth inhibition of human A549 cells after 48 hrs by SRB assay; format: functional; conditions: A549, 48 h
Method in brief: (§1)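 Cells (from ATCC) grown in RPMI-1640 with 10% FBS and penicillin/streptomycin/amphotericin B, 37 °C, 5% CO2. Seeded overnight, then exposed to various compound concentrations for 48 h. A time-zero plate fixed with 10% TCA at dosing. After treatment, cells fixed with 10% TCA, stained with 0.4% SRB in 1% acetic acid, lysed in 10 mM Trizma base, A515 read. GI50 = concentration giving 50% reduction of the control protein increase.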

[2] = tested on: PC-3; experiment: Growth inhibition of human PC3 cells after 48 hrs by SRB assay; format: functional; conditions: PC-3, 48 h; method in brief: as §1

Row | Compound | GI50 [1] | GI50 [2]
1 | COC1=C(OC)[C@H](O)[C@H](C/C=C(\C)CC/C=C(\C)C/C=C/C(C)(C)O)[C@@H](C)C1=O | 23.8 µM | > 30 µM
2 | COc1cc2c(c(C)c1O)C=C[C@](C)(CC/C=C(\C)CCC=C(C)C)O2 | > 30 µM | > 30 µM
3 | COC1=C[C@H](O)[C@H](C/C=C(\C)CC/C=C(\C)C[C@@H]2C[C@@H](C)C(=O)O2)[C@@H](C)C1=O | > 30 µM | > 30 µM
4 | COC1=C[C@H](O)[C@H](C/C=C(\C)CC/C=C(\C)C[C@H](O)/C=C(\C)CO)[C@@H](C)C1=O | > 30 µM | > 30 µM
5 | COC1=C(OC)[C@H](OC(C)=O)[C@H](C/C=C(\C)CC/C=C(\C)C[C@H](O)/C=C(\C)C(=O)O)[C@@H](C)C1=O | > 30 µM | > 30 µM
6 | COC1=C(OC)[C@H](OC(C)=O)[C@H](C/C=C(\C)CC/C=C(\C)C[C@H](O)/C=C(\C)CO)[C@@H](C)C1=O | 29 µM | > 30 µM
7 | COC1=C(OC)[C@H](OC(C)=O)[C@H](C/C=C(\C)CC/C=C(\C)C[C@@H]2C[C@@H](C)C(=O)O2)[C@@H](C)C1=O | 11.3 µM | > 30 µM
8 | COC1=C[C@H](O)[C@H](C/C=C(\C)CC/C=C(\C)CCC=C(C)C)[C@@H](C)C1=O | 16.4 µM | > 30 µM
9 | COC1=C(OC)[C@H](O)[C@H](C/C=C(\C)CC/C=C(\C)CCCC(C)CO)[C@@H](C)C1=O (stereo not given in full) | 7.1 µM | > 30 µM
10 | COC1=C(OC)C(=O)C(C/C=C(\C)CC/C=C(\C)CCC=C(C)C)=C(C)C1=O | > 30 µM | > 30 µM
11 | COC1=C(O)[C@H](O)[C@H](C/C=C(\C)CC/C=C(\C)C[C@H](O)/C=C(\C)CO)[C@@H](C)C1=O | > 30 µM | > 30 µM
12 | COC1=C(OC)[C@H](O)[C@H](C/C=C(\C)CC/C=C(\C)C[C@H](O)C=C(C)C)[C@@H](C)C1=O | 9.6 µM | > 30 µM
13 | COC1=C(OC)[C@H](O)[C@H](C/C=C(\C)CC/C=C(\C)C[C@@H]2C[C@@H](C)C(=O)O2)[C@@H](C)C1=O | 14.1 µM | > 30 µM
14 | COC1=C(OC)C(=O)C(C/C=C(\C)CC/C=C(\C)C[C@H](O)C=C(C)C)=C(C)C1=O | > 30 µM | > 30 µM
15 | COC1=CC(=O)C(C/C=C(\C)CC/C=C(\C)CCC=C(C)C)=C(C)C1=O | > 30 µM | > 30 µM
16 | COC1=C(OC)[C@H](O)[C@H](C/C=C(\C)CC/C=C(\C)CC/C=C(\C)CO)[C@@H](C)C1=O | 8.2 µM | > 30 µM
17 | COC1=C(OC)[C@H](O)[C@H](C/C=C(\C)CC/C=C(\C)C[C@H](O)/C=C(\C)CO)[C@@H](C)C1=O | 12 µM | > 30 µM
18 | COC1=C(OC)[C@H](OC(C)=O)[C@H](C/C=C(\C)CC/C=C(\C)C[C@H](O)C=C(C)C)[C@@H](C)C1=O | 20.7 µM | > 30 µM
19 | COC1=C(OC)[C@H](O)[C@H](C/C=C(\C)CC/C=C(\C)CCC=C(C)C)[C@@H](C)C1=O [ANTROQUINONOL] | 5.7 µM | 13.5 µM
20 | O=c1[nH]cc(F)c(=O)[nH]1 [FLUOROURACIL] | 4.2 µM | 11.7 µM

— ChEMBL document CHEMBL4130436, “Meroterpenoids from a Medicinal Fungus Antrodia cinnamomea” (2017)
